Measurements reported in ChEMBL document CHEMBL1154198, “Chemical genetics of Plasmodium falciparum” (Nature, 2010).
pEC50: −log10 of the molar value.

Tests used:
Plasmodium falciparum [1] = assay: ST_JUDE: Plasmodium falciparum 3D7 EC50 (uM) as measured by SYBR green dye; format: functional, organism-based
Plasmodium falciparum [2] = assay: ST_JUDE: Plasmodium falciparum K1 EC50 (uM) as measured by SYBR green dye; format: functional, organism-based
Plasmodium falciparum [3] = assay: ST_JUDE: Cytotoxicity against Plasmodium falciparum 3D7; format: functional, organism-based
In short: (§1)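 Asexual P. falciparum grown in human erythrocytes, exposed to compounds for 72 h, and growth read as the DNA quantity in treated versus control cultures. Dose-response run at 12 concentrations from 10 μM to 5 nM.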

Plasmodium falciparum [4] = assay: ST_JUDE: Cytotoxicity against Plasmodium falciparum K1; format: functional, organism-based; in short: as §1
Plasmodium falciparum [5] = assay: ST_JUDE: Cytotoxicity against Plasmodium falciparum V1/S; format: functional, organism-based
Toxoplasma gondii = assay: ST_JUDE: Growth inhibition of to Toxoplasma gondii, in human U-2OS cells, as measured by luciferase.; format: functional, organism-based; conditions: RH, U2OS
In short: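 T. gondii parasites engineered to express luciferase; drug sensitivity read by luminescence.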

Trypanosoma brucei = assay: ST_JUDE: Cytotoxicity using luciferase to measure ATP as an indicator of the viability of Trypanosoma brucei; format: functional, organism-based
Leishmania major = assay: ST_JUDE: Cytotoxicity using Alamar Blue to measure viability of Leishmania major; format: functional, organism-based
In short: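 L. major promastigotes; drug susceptibility read with Alamar Blue.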

[6] = ST_JUDE: Cytotoxicity using luciferase to measure ATP as an indicator of the viability of human foreskin fibroblast cells (BJ); format: toxicity, cell-based
[7] = ST_JUDE: Cytotoxicity using luciferase to measure ATP as an indicator of the viability of human epithelial hepatocellular carcinoma cells (HepG2); format: toxicity, cell-based
[8] = ST_JUDE: Cytotoxicity using luciferase to measure ATP as an indicator of the viability of human epithelial embryonic kidney cells (HEK293); format: toxicity, cell-based
[9] = ST_JUDE: Cytotoxicity using luciferase to measure ATP as an indicator of the viability of human Burkitt''s lymphoma lymphoblast cells (Raji); format: toxicity, cell-based
Plasmodium falciparum [10] = assay: ST_JUDE: Cytotoxicity against Plasmodium falciparum W2; format: functional, organism-based
Plasmodium falciparum [11] = assay: ST_JUDE: Cytotoxicity against Plasmodium falciparum SB-A6; format: functional, organism-based
Plasmodium falciparum [12] = assay: ST_JUDE: Cytotoxicity against Plasmodium falciparum D10 transfected with yeast DHOD; format: functional, organism-based

Row | pEC50 (Plasmodium falciparum [1]) | pEC50 (Plasmodium falciparum [2]) | Compound | further results
1 | 5.10 | < 4.82 | COc1ccc2cc(C(=O)C3CCCN(C4CCN(C(C)C)CC4)C3)ccc2c1 (centres undefined) | 
2 | < 4.82 | < 4.82 | Cc1cccc(N2COc3ccc(C(C)(C)C)cc3C2)c1 | 
3 | < 4.82 | 5.48 | CC(C)CN(CC(C)C)S(=O)(=O)c1ccc(C(=O)Nc2nc(-c3ccccn3)cs2)cc1 | 
4 | < 4.82 | < 4.82 | CCCCc1ccc(NC(=O)Cc2csc(NC(=O)c3cc(OC)cc(OC)c3)n2)cc1 | 
5 | < 4.82 | 5.21 | CC(NC(=S)Nc1cccc([N+](=O)[O-])c1)c1ccc(C(C)(C)C)cc1 (centres undefined) | 
6 | < 4.82 | < 4.82 | CCOC(=O)c1ccc(Nc2nc3nonc3nc2O)cc1 | 
7 | 5.41 | 5.80 | Oc1ccc(Br)c2c1NC(c1ccc(Cl)cc1)C1CC=CC21 (centres undefined) | 
8 | 5.85 | 5.84 | C[n+]1ccccc1/C=C/c1ccc(Br)cc1 | 
9 | < 4.82 | 5.33 | Cc1cccc(NC(=O)CSc2nc3c4ccccc4nc-3c(O)n2-c2ccc([N+](=O)[O-])cc2)c1 | 
10 | < 4.82 | < 4.82 | CCOC(=O)C1=C(C)N=c2s/c(=C\c3cc(Cl)ccc3O)c(=O)n2C1c1ccc(OC)cc1 (centres undefined) | 
11 | < 4.82 | < 4.82 | Cc1ccc(N2C(=O)CC(Sc3nccc(C)n3)C2=O)cc1 (centres undefined) | 
12 | 5.80 | < 4.82 | CC(Cc1ccccc1)NC1=NS(=O)(=O)c2cc([N+](=O)[O-])ccc21 (centres undefined) | 
13 | < 4.82 | 5.19 | CC(C)Cc1cc(C(=O)NCC2Cc3cc(Cl)cc(-c4ccncc4)c3O2)no1 (centres undefined) | 
14 | 6.23 | < 4.82 | CCN(CC)c1cc(C)c2cc(NC(=O)c3cccc([N+](=O)[O-])c3)ccc2n1 | 
15 | < 4.82 | < 4.82 | CCOCCn1c(CN(Cc2ccccc2)Cc2ccccc2)nc2c1c(=O)n(C)c(=O)n2C | 
16 | < 4.82 | < 4.82 | Cc1sc(NC(=O)CSc2ccc(Cl)cc2)nc1-c1ccccc1 | 
17 | < 4.82 | < 4.82 | COCCn1c(SCC(=O)Nc2cccc(F)c2)nc2c(c1=O)SC(C)C2 (centres undefined) | 

Row | pEC50 (Plasmodium falciparum [1]) | pEC50 (Plasmodium falciparum [2]) | Compound | further results
18 | < 4.82 | < 4.82 | N#Cc1ccc(Cn2c(=O)n(CCCC(=O)NCc3ccccc3)c(=O)c3sccc32)cc1 | 
19 | < 4.82 | < 4.82 | COc1ccc(NC(=O)Cn2ncc3c(=O)oc4ccc(C)cc4c32)cc1 | 
20 | 5.95 | 5.81 | CCOc1cc(C2CC(=O)NC3=C2C(=O)CC(c2ccc(OC)cc2)C3)cc(Br)c1O (centres undefined) | 
21 | 5.59 | < 4.82 | O=C(Nc1ccc(-c2nc3ccccc3[nH]2)cc1)[C@H](Cc1ccccc1)N1Cc2ccccc2C1=O | 
22 | < 4.82 | 5.28 | COc1cccc(C(=O)NC(c2ccc([N+](=O)[O-])cc2)c2c(O)ccc3ccccc23)c1 (centres undefined) | 
23 | < 4.82 | < 4.82 | COc1ccc(OC)c(Nc2nc(NCCO)c3ccccc3n2)c1 | 
24 | 5.70 | 5.92 | C=CCN1C=CC=C/C1=C\c1sc2ccccc2[n+]1C | pEC50 (Plasmodium falciparum [3]): 5.93; pEC50 (Plasmodium falciparum [4]): 6.03; pEC50 (Plasmodium falciparum [5]): < 5.04; pEC50 (Toxoplasma gondii): < 4.71; pEC50 (Trypanosoma brucei): 4.97; pEC50 (Leishmania major): 7.30; pEC50 [6]: < 4.45; pEC50 [7]: < 4.45; pEC50 [8]: < 4.45; pEC50 [9]: 5.08; pEC50 (Plasmodium falciparum [10]): 5.21; pEC50 (Plasmodium falciparum [11]): 5.53; pEC50 (Plasmodium falciparum [12]): 5.25
25 | < 4.82 | < 4.82 | NS(=O)(=O)c1ccc(NC(=O)Cc2ccc([N+](=O)[O-])cc2)cc1 | 
26 | 5.43 | 5.37 | O=[N+]([O-])c1cccc(C2Nc3ccccc3-c3nc4ccccc4n32)c1 (centres undefined) | 
27 | 5.15 | 6.48 | COc1ccc(C2C(C(=O)OC(C)C)=C(C)N=c3s/c(=C\c4cc(Cl)ccc4O)c(=O)n32)cc1 (centres undefined) | 
28 | < 4.82 | < 4.82 | CCOC(=O)C(C)Sc1nc2ccccc2c(=O)n1CC1CCCCC1 (centres undefined) | 
29 | < 4.82 | < 4.82 | COCCn1/c(=N/C(=O)CSCC(=O)Nc2cc(C)on2)sc2cc(OC)ccc21 | 
30 | < 4.82 | < 4.82 | CCCCCC/N=C1\CC(C)(C)CC(O)=C1C(=O)CCCN1C(=O)c2ccccc2C1=O | 
31 | 6.21 | 6.75 | CN(C)c1ccc(C(O)(c2ccc(N(C)C)cc2)c2ccc(N(C)C)cc2)cc1 [METHYLROSANILINE] | 
32 | < 4.82 | 5.42 | O=C(N/N=C/c1ccc([N+](=O)[O-])o1)c1ccc(O)cc1 [NIFUROXAZIDE] | 
33 | 5.42 | 5.65 | O=C(CCCCCN1C(=O)c2cccc3cccc(c23)C1=O)NO [SCRIPTAID] | 
